In brackets after ≈: the same amount, converted by molar mass. Activity calls are given as the source filed them. The rule behind the calls is not given here.
Key:
[1] = biological target: T1, Transcriptional activator protein LuxR (Aliivibrio fischeri) (UniProt P12746); assay: Antagonist activity at Vibrio fischeri LuxR-mediated quorum sensing expressed in Escherichia coli JB523 assessed as inhibition of C6-HSL-induced GFP expression at 1 mM after 24 hrs by reporter gene assay; type: functional
T1 sequence (whole entry): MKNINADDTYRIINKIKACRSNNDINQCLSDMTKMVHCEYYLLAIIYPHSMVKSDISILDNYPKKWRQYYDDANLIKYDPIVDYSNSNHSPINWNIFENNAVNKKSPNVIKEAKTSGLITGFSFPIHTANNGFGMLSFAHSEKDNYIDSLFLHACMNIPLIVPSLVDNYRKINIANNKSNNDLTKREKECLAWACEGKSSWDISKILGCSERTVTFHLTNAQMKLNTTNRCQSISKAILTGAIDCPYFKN
How it was run: (§1)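 JB523 GFP biosensor in LB/0.4% NaCl at OD590 0.1 with tetracycline 100 µg/ml final; compounds co-added with C6-HSL (5 µM). Plates kept 24 h at 30 °C, then GFP read at 485/510 nm. Each compound tested in twelve wells, assay repeated at least three times.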

[2] = system: Escherichia coli; assay: Antibacterial activity against Escherichia coli JB523 after 20 hrs by broth microdilution assay; type: functional; conditions: JB523, 20 h
How it was run: (§2)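 EUCAST broth microdilution in triplicate, inoculum about 5 × 10^5 CFU/ml. Incubated 20 h at 37 °C, then OD590 read. Compounds from 100 mM DMSO stocks, diluted in water.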

[3] = system: Burkholderia cenocepacia; assay: Antibacterial activity against Burkholderia cenocepacia LMG16656 after 20 hrs by broth microdilution assay; type: functional; conditions: LMG16656, 20 h; how it was run: as §2
[4] = system: Pseudomonas aeruginosa; assay: Antibacterial activity against Pseudomonas aeruginosa PAO1 after 20 hrs by broth microdilution assay; type: functional; conditions: PAO1, 20 h; how it was run: as §2
[5] = system: Pseudomonas aeruginosa; assay: Antibacterial activity against Pseudomonas aeruginosa QSIS2 after 20 hrs by broth microdilution assay; type: functional; conditions: QSIS2, 20 h; how it was run: as §2
[6] = biological target: T1, Transcriptional activator protein LuxR (Aliivibrio fischeri); assay: (§3) Antagonist activity at Vibrio fischeri LuxR-mediated quorum sensing expressed in Escherichia coli JB523 assessed as inhibition of C6-HSL-induced GFP expression after 24 hrs by reporter gene assay; type: functional; how it was run: as §1
[7] = biological target: T1, Transcriptional activator protein LuxR (Aliivibrio fischeri); assay: Antagonist activity at Vibrio fischeri LuxR-mediated quorum sensing expressed in Escherichia coli JB523 assessed as inhibition of C6-HSL-induced GFP expression at 0.1 mM after 24 hrs by reporter gene assay; type: functional; how it was run: as §1
[8] = biological target: T1, Transcriptional activator protein LuxR (Aliivibrio fischeri); assay: Antagonist activity at Vibrio fischeri LuxR expressed in Escherichia coli JB523 assessed as inhibition of C6-HSL-induced GFP expression at 0.5 mM after 24 hrs by reporter gene assay; type: functional; how it was run: as §1
[9] = system: Pseudomonas aeruginosa; assay: Antagonist activity at Pseudomonas aeruginosa QSIS2 LasR-mediated quorum sensing co-expressing SacB1 assessed as inhibition of 3-oxo-C12-HSL-induced luminescence at 0.1 mM after 24 hrs by reporter gene assay; type: functional
[10] = system: Pseudomonas aeruginosa; assay: Antagonist activity at Pseudomonas aeruginosa QSIS2 LasR-mediated quorum sensing co-expressing SacB1 assessed as inhibition of 3-oxo-C12-HSL-induced luminescence at 0.25 mM […] by reporter gene assay; type: functional
[11] = system: Pseudomonas aeruginosa; assay: Antagonist activity at Pseudomonas aeruginosa QSIS2 LasR-mediated quorum sensing co-expressing SacB1 assessed as inhibition of 3-oxo-C12-HSL-induced luminescence at 0.5 mM after 24 hrs by reporter gene assay; type: functional
[12] = biological target: T1, Transcriptional activator protein LuxR (Aliivibrio fischeri); assay: Agonist activity at Vibrio fischeri LuxR-mediated quorum sensing expressed in Escherichia coli JB523 assessed as GFP expression at 0.1 mM after 24 hrs by reporter gene assay; type: functional
How it was run: (§4)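 E. coli JB523 (pJBA130, luxR-PluxI–GFP) overnight culture diluted to OD590 0.1 in LB with 0.4% NaCl, tetracycline 100 µg/ml final. Compounds 100–1000 µM added without signal; C6-HSL (5 µM) as positive control, water as negative. 24 h at 30 °C; GFP fluorescence ex 485/em 510 nm. Twelve wells per compound, ≥3 repeats.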

[13] = biological target: T1, Transcriptional activator protein LuxR (Aliivibrio fischeri); assay: Agonist activity at Vibrio fischeri LuxR-mediated quorum sensing expressed in Escherichia coli JB523 assessed as GFP expression at 0.25 mM after 24 hrs by reporter gene assay; type: functional; how it was run: as §4
[14] = biological target: T1, Transcriptional activator protein LuxR (Aliivibrio fischeri); assay: Agonist activity at Vibrio fischeri LuxR-mediated quorum sensing expressed in Escherichia coli JB523 assessed as GFP expression at 0.5 mM after 24 hrs by reporter gene assay; type: functional; how it was run: as §4
[15] = system: Pseudomonas aeruginosa; assay: Agonist activity at Pseudomonas aeruginosa QSIS2 LasR-mediated quorum sensing co-expressing SacB1 assessed as luminescence at 0.1 mM after 24 hrs by reporter gene assay; type: functional
[16] = system: Pseudomonas aeruginosa; assay: Agonist activity at Pseudomonas aeruginosa QSIS2 LasR-mediated quorum sensing co-expressing SacB1 assessed as luminescence at 0.25 mM after 24 hrs by reporter gene assay; type: functional
[17] = system: Pseudomonas aeruginosa; assay: Agonist activity at Pseudomonas aeruginosa QSIS2 LasR-mediated quorum sensing co-expressing SacB1 assessed as luminescence at 0.5 mM after 24 hrs by reporter gene assay; type: functional
[18] = system: Pseudomonas aeruginosa; assay: Agonist activity at Pseudomonas aeruginosa QSIS2 LasR-mediated quorum sensing co-expressing SacB1 assessed as luminescence after 24 hrs by reporter gene assay; type: functional
[19] = system: Pseudomonas aeruginosa; assay: Antimicrobial activity against Pseudomonas aeruginosa PAO1 assessed as inhibition of biofilm formation at 1 mM after 24 hrs by crystal violet staining; type: functional; conditions: for inhibition at 1000 µM: PAO1, 24 h
How it was run: (§5)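 Overnight MH cultures resuspended in 2× MH at OD590 0.1 and mixed 1:1 with compound or water. Adhesion 4 h at 37 °C without agitation, then washed with saline. Refilled with 2× MH plus compound and incubated 20 h at 37 °C. Methanol-fixed, crystal violet stained, eluted with 33% acetic acid, A590 read. Expressed as % of untreated biofilm; n ≥ 24.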

[20] = system: Burkholderia cenocepacia; assay: Antimicrobial activity against Burkholderia cenocepacia LMG16656 assessed as inhibition of biofilm formation at 1 mM after 24 hrs by crystal violet staining; type: functional; conditions: LMG16656, 24 h; how it was run: as §5
[21] = system: Pseudomonas aeruginosa; assay: Antimicrobial activity against Pseudomonas aeruginosa PAO1 assessed as reduction of biofilm biomass at 1 mM incubated for 24 hrs post-biofilm growth by crystal violet staining; type: functional
How it was run: (§6)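 Mature-biofilm treatment: biofilms grown 24 h at 37 °C without compound, rinsed with saline, then fresh medium containing compound added for a further 24 h at 37 °C. Biomass measured by crystal violet (methanol fixation, acetic acid elution, A590). Reported as % of control biofilm; twelve wells, ≥2 repeats.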

[22] = system: Burkholderia cenocepacia; assay: Antimicrobial activity against Burkholderia cenocepacia LMG16656 assessed as reduction of biofilm biomass at 1 mM incubated for 24 hrs post-biofilm growth by crystal violet staining; type: functional, organism-based; how it was run: as §6
[23] = system: Pseudomonas aeruginosa; assay: Antimicrobial activity against Pseudomonas aeruginosa PAO1 assessed as reduction of cell viability at 1 mM incubated for 24 hrs post-biofilm growth by CTB staining; type: functional
How it was run: (§7)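 Biofilms were grown 24 h at 37 °C in 2× MH (inoculum OD590 0.1) without compound. Wells were rinsed with saline, fresh medium with compound was added, and plates were held a further 24 h at 37 °C. Metabolically active cells were measured by CTB resazurin fluorescence after 60 min (ex 535/em 590) as % of control biofilm; n ≥ 24.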

[24] = system: Burkholderia cenocepacia; assay: Antimicrobial activity against Burkholderia cenocepacia LMG16656 assessed as reduction of cell viability at 1 mM incubated for 24 hrs post-biofilm growth by CTB staining; type: functional, organism-based; how it was run: as §7
[25] = Cytotoxicity against human MRC5 cells after 3 days by resazurin reduction assay; type: cell-based
How it was run: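 MRC-5 SV2 human lung fibroblasts in Earle's MEM with 5% FCSi, about 10^4 cells per well, exposed for 3 days at 37 °C and 5% CO2. Viability read by resazurin fluorescence (ex 550/em 590 nm) as % reduction versus untreated wells; CC50 derived.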

[26] = system: Pseudomonas aeruginosa; assay: Antagonist activity at Pseudomonas aeruginosa QSIS2 LasR-mediated quorum sensing co-expressing SacB1 assessed as inhibition of 3-oxo-C12-HSL-induced luminescence at 1 mM […] by reporter gene assay; type: functional
[27] = biological target: T1, Transcriptional activator protein LuxR (Aliivibrio fischeri); assay: Agonist activity at Vibrio fischeri LuxR-mediated quorum sensing expressed in Escherichia coli JB523 assessed as GFP expression at 1 mM after 24 hrs by reporter gene assay; type: functional; how it was run: as §4
[28] = system: Pseudomonas aeruginosa; assay: Agonist activity at Pseudomonas aeruginosa QSIS2 LasR-mediated quorum sensing coexpressing SacB1 assessed as […] by reporter gene assay; type: functional
[29] = system: Pseudomonas aeruginosa; assay: Antimicrobial activity against Pseudomonas aeruginosa PAO1 assessed as reduction of cell viability at 1 mM after 24 hrs by CTB staining; type: functional, organism-based
How it was run: (§8)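 Overnight MH cultures were centrifuged, resuspended in 2× MH and set to OD590 0.1. Cells adhered 4 h at 37 °C, wells were washed with saline, then compound in 2× MH was added for 20 h at 37 °C. Viable cells were read by resazurin (CTB) fluorescence after 60 min (ex 535/em 590) as % of untreated biofilm; 12 wells, ≥2 repeats.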

[30] = system: Burkholderia cenocepacia; assay: Antimicrobial activity against Burkholderia cenocepacia LMG16656 assessed as reduction of cell viability at 1 mM after 24 hrs by CTB staining; type: functional, organism-based; how it was run: as §8
[31] = biological target: T2, Transcriptional activator protein LuxR (Aliivibrio fischeri, UniProt P12746); assay: as §3; type: functional; how it was run: as §1
T2 sequence (P12746 whole entry): T1 sequence (whole entry)

SMILES | inhibition [1] [%] | MIC [2] [µM] | MIC [3] [µM] | MIC [4] [µM] | MIC [5] [µM] | inhibition [6] | inhibition [7] | inhibition [8] [%] | inhibition [9] | inhibition [10] | inhibition [11] | Activity [12] | Activity [13] | Activity [14] | Activity [15] | Activity [16] | Activity [17] [%] | Activity [18] | inhibition at 1000 µM [20] [%] | Activity [21] | further results
CCCCCCCCCCCCc1cn(C2CCOC2=O)nn1 (stereo unspecified) | 34.4 | 2500 (≈ 804 µg/mL) | 2500 (≈ 804 µg/mL) | 2500 (≈ 804 µg/mL) | 2500 (≈ 804 µg/mL) | Dose-dependent effect | inactive | 23.7 | 10.6% | 12.8% | 30.9% | inactive | inactive | inactive | 28.7% | 32% | 43.8 | Dose-dependent effect | 70 | Active | inhibition at 1000 µM [19]: 46%; Activity [22]: Active; Activity [23]: Active; Activity [24]: Active; CC50 at 72 h [25]: 670 µM; inhibition [26]: 36.5%; Activity [27]: inactive; Activity [28]: 45.5%; Activity [29]: Active; Activity [30]: Active
O=C1OCCC1n1cc(CCc2ccccc2)nn1 (stereo unspecified) | 29.2 | 10000 (≈ 2570 µg/mL) | 5000 (≈ 1290 µg/mL) | 2500 (≈ 643 µg/mL) | 5000 (≈ 1290 µg/mL) | Dose-dependent effect | inactive | 25.7 | 15.8% | 25.3% | 35.2% | inactive | inactive | inactive | 39.1% | 41.5% | 67.2 | Dose-dependent effect | 40 | 36% | inhibition at 1000 µM [19]: 40%; Activity [22]: Active; Activity [23]: 37%; Activity [24]: Active; CC50 at 72 h [25]: > 1000 µM; inhibition [26]: 43.2%; Activity [27]: inactive; Activity [28]: 81.4%; Activity [29]: Active; Activity [30]: Active
CCCCCCCCc1cn(C2CCOC2=O)nn1 (stereo unspecified) | 71.6 | 5000 (≈ 1330 µg/mL) | 2500 (≈ 663 µg/mL) | 2500 (≈ 663 µg/mL) | 2500 (≈ 663 µg/mL) | Dose-dependent effect | 34.1% | 59.8 | inactive | inactive | inactive | inactive | inactive | 5.2% | inactive | inactive | 19.4 | Dose-dependent effect | 68 | 38% | IC50 [31]: 308 µM; inhibition [19]: inactive; Activity [22]: Active; Activity [23]: 28%; Activity [24]: Active; CC50 at 72 h [25]: > 1000 µM; inhibition [26]: inactive; Activity [27]: 10.6%; Activity [28]: 29%; Activity [29]: Active; Activity [30]: Active

Reference: ChEMBL document CHEMBL2062523, “Synthesis and evaluation of the quorum sensing inhibitory effect of substituted triazolyldihydrofuranones” (Bioorg Med Chem, 2012)
